In ChEMBL document CHEMBL4038284, “Synthesis of novel quinoline-based 4,5-dihydro-1H-pyrazoles as potential anticancer, antifungal, antibacterial and antiprotozoal agents” (Eur J Med Chem, 2017):
Converted amounts (≈) assume the structure as drawn. The source made the active and inactive calls. No cut-off for these calls is given here.

Experiments:
[1] = system: HCC 2998; assay: Growth inhibition of human HCC2998 cells at 10 uM incubated for 48 hrs by sulforhodamine B assay; type: functional, cell-based
Summary of the method: (§1)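 NCI 60-cell-line screen at a single 10 µM dose. Cells in RPMI-1640 with 5% FBS and 2 mM L-glutamine, pre-incubated 24 h, then treated for 48 h at 37 °C. TCA fixation, sulforhodamine B staining, absorbance at 515 nm. Percentage growth calculated against time-zero and untreated controls.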

[2] = system: CCRF-CEM; assay: Growth inhibition of human CCRF-CEM cells at 10 uM incubated for 48 hrs by sulforhodamine B assay; type: functional, cell-based; summary of the method: as §1
[3] = system: Escherichia coli; assay: Antibacterial activity against Escherichia coli ATCC 25922 after 24 hrs by resazurin dye based microdilution assay; type: functional; conditions: ATCC 25922, 24 h
Summary of the method: (§2)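 MIC taken as the lowest concentration giving visible inhibition and/or by resazurin (1 mg/mL). Gentamicin was the control. Run in duplicate, repeated at least three times.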

[4] = system: Leishmania panamensis; assay: Antileshmanial activity against EpiR/GFP fused Leishmania panamensis MHOM/CO/87/UA140 intracellular amastigotes infected in human […] cells after 72 hrs by flow cytometric method; type: functional, cell-based; conditions: MHOM/CO/87/UA140, 72 h
Summary of the method: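 PMA-treated U-937 cells (3 × 10^5 cells/mL) infected with stationary-phase GFP L. panamensis promastigotes (15:1), 3 h at 34 °C, then washed. After 24 h, compounds added at 50, 12.5, 3.125 and 0.78 µg/mL for 72 h at 37 °C. EC50 by Probit; triplicate, two experiments.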

[5] = system: Candida albicans; assay: Growth inhibition of Candida albicans ATCC 10231 at 62.5 ug/ml incubated for 48 hrs under dark condition by broth microdilution method relative to control; type: functional; conditions: ATCC 10231, 48 h, read-out: GI
Summary of the method: (§3)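 CLSI M27-A3 broth microdilution in RPMI-1640, DMSO ≤1%. Inoculum 1-5 × 10^3 CFU/mL. Incubated 48 h at 30 °C, dark. % inhibition = 100 − (OD405 test − sterility control)/(OD405 growth control − sterility control), with growth and sterility control wells. Triplicate.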

[6] = system: Plasmodium falciparum; assay: Antiplasmodial activity against chloroquine-sensitive Plasmodium falciparum 3D7 assessed as reduction in parasitic LDH activity after 48 hrs by Malstat reagent based […] method; type: functional; conditions: 3D7, 48 h
Summary of the method: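 Unsynchronized P. falciparum 3D7 at 0.5% parasitemia and 1% hematocrit in RPMI with 3% Albumax II. Exposed to 100, 25, 6.25 and 1.56 µg/mL for 48 h at 37 °C under 90% N2/5% CO2/5% O2. After three freeze-thaw cycles, LDH measured with Malstat and NBT/PES, 1 h in the dark, read at 650 nm. IC50 by Probit; triplicate, ≥2 experiments.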

[7] = system: HOP-92; assay: Growth inhibition of human HOP92 cells at 10 uM incubated for 48 hrs by sulforhodamine B assay; type: functional, cell-based
Summary of the method: (§4)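 NCI 60-line panel, single 10 μM dose. Cells were grown in RPMI-1640 with 5% FBS and 2 mM L-glutamine and pre-incubated 24 h before compound addition (DMSO stock). Exposure was 48 h at 37 °C, 5% CO2. Cells were fixed with cold TCA (10% final), stained with 0.4% SRB, bound dye dissolved in 10 mM Tris base, A515 read. Growth was taken relative to time-zero and untreated control plates.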

[8] = system: OVCAR-4; assay: Growth inhibition of human OVCAR4 cells at 10 uM incubated for 48 hrs by sulforhodamine B assay; type: functional, cell-based; summary of the method: as §4
[9] = system: Cryptococcus neoformans; assay: Growth inhibition of Cryptococcus neoformans ATCC 32264 at 31.25 ug/ml incubated for 48 hrs under dark condition by broth microdilution method relative to control; type: functional; conditions: ATCC 32264, 48 h, read-out: GI; summary of the method: as §3
[10] = system: A498; assay: Growth inhibition of human A498 cells at 10 uM incubated for 48 hrs by sulforhodamine B assay; type: functional, cell-based; summary of the method: as §1
[11] = system: EKVX; assay: Growth inhibition of human EKVX cells at 10 uM incubated for 48 hrs by sulforhodamine B assay; type: functional, cell-based; summary of the method: as §1
[12] = system: Pseudomonas aeruginosa; assay: Antibacterial activity against Pseudomonas aeruginosa ATCC 27853 after 24 hrs by resazurin dye based microdilution assay; type: functional; conditions: ATCC 27853, 24 h; summary of the method: as §2
[13] = system: Neisseria gonorrhoeae; assay: Antibacterial activity against beta lactamase positive Neisseria gonorrhoeae ATCC 31426 by oxidase test; type: functional
Summary of the method: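 Agar dilution MIC on GC agar with 1% isovitalex containing increasing compound concentrations. Plates inoculated with about 1×10^4 CFU (5 µL). MIC is the lowest concentration that inhibited growth, with growth confirmed by oxidase test. Run in duplicate, repeated at least three times.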

[14] = system: HT-29; assay: Growth inhibition of human HT-29 cells at 10 uM incubated for 48 hrs by sulforhodamine B assay; type: functional, cell-based; summary of the method: as §4
[15] = system: COLO 205; assay: Growth inhibition of human COLO205 cells at 10 uM incubated for 48 hrs by sulforhodamine B assay; type: functional, cell-based; summary of the method: as §1
[16] = system: UO-31; assay: Growth inhibition of human UO31 cells at 10 uM incubated for 48 hrs by sulforhodamine B assay; type: functional, cell-based
Summary of the method: (§5)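 NCI-60 single-dose screen at 10 µM for 48 h. Cells were grown in RPMI-1640 with 5% FBS and 2 mM L-glutamine and preincubated 24 h before compound. Time-zero plates were TCA-fixed at compound addition. After exposure, cells were TCA-fixed, stained with SRB and read at 515 nm. Percentage growth was calculated against time-zero and untreated-control absorbances.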

[17] = system: NCI-H522; assay: Growth inhibition of human NCI-H522 cells at 10 uM incubated for 48 hrs by sulforhodamine B assay; type: functional, cell-based; summary of the method: as §4
[18] = system: Cryptococcus neoformans; assay: Growth inhibition of Cryptococcus neoformans ATCC 32264 at 15.62 ug/ml incubated for 48 hrs under dark condition by broth microdilution method relative to control; type: functional; conditions: ATCC 32264, 48 h, read-out: GI; summary of the method: as §3
[19] = system: SN12C; assay: Growth inhibition of human SN12C cells at 10 uM incubated for 48 hrs by sulforhodamine B assay; type: functional, cell-based; summary of the method: as §5
[20] = system: Cryptococcus neoformans; assay: Growth inhibition of Cryptococcus neoformans ATCC 32264 at 250 ug/ml incubated for 48 hrs under dark condition by broth microdilution method relative to control; type: functional; conditions: ATCC 32264, 48 h, read-out: GI; summary of the method: as §3
[21] = system: UACC-257; assay: Growth inhibition of human UACC257 cells at 10 uM incubated for 48 hrs by sulforhodamine B assay; type: functional, cell-based; summary of the method: as §5
[22] = system: Candida albicans; assay: Growth inhibition of Candida albicans ATCC 10231 at 250 ug/ml incubated for 48 hrs under dark condition by broth microdilution method relative to control; type: functional; conditions: ATCC 10231, 48 h, read-out: GI; summary of the method: as §3
[23] = system: Cryptococcus neoformans; assay: Growth inhibition of Cryptococcus neoformans ATCC 32264 at 7.8 ug/ml incubated for 48 hrs under dark condition by broth microdilution method relative to control; type: functional; conditions: ATCC 32264, 48 h, read-out: GI; summary of the method: as §3
[24] = system: MDA-MB-468; assay: Growth inhibition of human MDA-MB-468 cells at 10 uM incubated for 48 hrs by sulforhodamine B assay; type: functional, cell-based; summary of the method: as §4
[25] = system: MDA-MB-435; assay: Growth inhibition of human MDA-MB-435 cells at 10 uM incubated for 48 hrs by sulforhodamine B assay; type: functional, cell-based; summary of the method: as §4

Row | Compound | growth inhibition (GI) [1] | growth inhibition (GI) [2] | MIC [3] | EC50 [4] | inhibition of growth at 62.5 µg/mL [5] | EC50 [6] | growth inhibition (GI) [7] | growth inhibition (GI) [8] | inhibition of growth at 31.25 µg/mL [9] | growth inhibition (GI) [10] | growth inhibition (GI) [11] | MIC [12] | MIC [13] | growth inhibition (GI) [14] | growth inhibition (GI) [15] | growth inhibition (GI) [16] | inhibition of growth at 15.62 µg/mL [18] | inhibition of growth at 250 µg/mL [20] | inhibition of growth at 250 µg/mL [22] | inhibition of growth at 7.8 µg/mL [23] | also measured
1 | COc1cc(C(=O)/C=C/c2cccc(Nc3ccnc4cc(Cl)ccc34)c2)cc(OC)c1OC | Active | Active | > 1000 µg/mL | 5.92 µg/mL (≈ 12.5 µM) | 7.6% | 14.1 µg/mL (≈ 29.7 µM) | Active | Active | 3.63% | Active | Active | > 1000 µg/mL | > 1000 µg/mL | Active | Active | Active | 0% | 7.12% | 13.7% | 0% | growth inhibition (GI) [17]: Active; growth inhibition (GI) [19]: Active; growth inhibition (GI) [21]: Active; growth inhibition (GI) [24]: Active; growth inhibition (GI) [25]: Active
2 | COc1ccc(C2=NN(C=O)C(c3cccc(Nc4ccnc5cc(Cl)ccc45)c3)C2)cc1 (stereo unspecified) | Active | Active | > 1000 µg/mL | 33.1 µg/mL (≈ 72.5 µM) | 20.1% | 16.1 µg/mL (≈ 35.3 µM) | Active | Active | 29.1% | Active | Active | > 1000 µg/mL | > 1000 µg/mL | Active | Active | Active | 23.6% | 55.4% | 34.5% | 13.4% | growth inhibition (GI) [17]: Active; growth inhibition (GI) [19]: Active; growth inhibition (GI) [21]: Active; growth inhibition (GI) [24]: Active; growth inhibition (GI) [25]: Active
3 | O=Cc1cccc(Nc2ccnc3cc(Cl)ccc23)c1 | – | – | 62.5 µg/mL (≈ 221 µM) | 0.96 µg/mL (≈ 3.4 µM) | 19.6% | 14.2 µg/mL (≈ 50.1 µM) | – | – | 14.3% | – | – | > 1000 µg/mL | 500 µg/mL (≈ 1770 µM) | – | – | – | 9.47% | 100% | 59.2% | 5.93% | –
